Experimental data published in ChEMBL document CHEMBL4020704, “Metabolite diversification by cultivation of the endophytic fungus Dothideomycete sp. in halogen containing media: Cultivation of terrestrial fungus in seawater” (Bioorg Med Chem, 2017).
The source made the active and inactive calls.

Experiments:
Enterococcus faecalis = assay: Antibacterial activity against Enterococcus faecalis after 20 hrs by broth microdilution method; format: functional
Outline: (§1)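 Compounds dissolved in DMSO and two-fold serially diluted in 96-well plates, with final DMSO ≤0.5% (v/v). Inocula prepared in normal saline and adjusted to 0.5 McFarland turbidity. Plates incubated at 36 °C for 20 h, then absorbance read at 600 nm. MIC taken as the lowest concentration inhibiting growth.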

Salmonella typhimurium = assay: Antibacterial activity against Salmonella typhimurium after 20 hrs by broth microdilution method; format: functional; details: Salmonella enterica subsp. enterica serovar Typhimurium; outline: as §1
HuCC-A1 = assay: Cytotoxic activity against human HuCCa1 cells by MTT assay; format: functional, cell-based
Outline: (§2)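 Adherent cancer cell lines, viability read by MTT assay. Doxorubicin served as reference drug for A549, HepG2 and HuCCA-1, and etoposide also for HepG2. IC50 determined.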

Escherichia coli = assay: Antibacterial activity against Escherichia coli after 20 hrs by broth microdilution method; format: functional; outline: as §1
[1] = system: Staphylococcus epidermidis; assay: Antibacterial activity against Staphylococcus epidermidis after 20 hrs by broth microdilution method; format: functional; outline: as §1
Pseudomonas aeruginosa = assay: Antibacterial activity against Pseudomonas aeruginosa after 20 hrs by broth microdilution method; format: functional; outline: as §1
MOLT-3 = assay: Cytotoxic activity against human MOLT3 cells by XTT assay; format: functional, cell-based
Outline: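 Non-adherent MOLT-3 leukemia cells, viability read by XTT assay. Etoposide served as reference drug. IC50 determined.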

Staphylococcus aureus = assay: Antibacterial activity against Staphylococcus aureus after 20 hrs by broth microdilution method; format: functional; outline: as §1
Shigella flexneri = assay: Antibacterial activity against Shigella flexneri after 20 hrs by broth microdilution method; format: functional; outline: as §1
HepG2 = assay: Cytotoxic activity against human HepG2 cells by MTT assay; format: functional, cell-based; outline: as §2
Bacillus cereus = assay: Antibacterial activity against Bacillus cereus after 20 hrs by broth microdilution method; format: functional; outline: as §1

C[C@H]1C=C[C@H]2C[C@@](O)(CO)CC[C@@H]2[C@@]1(C)C(=O)CCO
inactive: Activity (Enterococcus faecalis) | Activity (Salmonella typhimurium) | Activity (HuCC-A1) | Activity (Escherichia coli) | Activity [1] | Activity (Pseudomonas aeruginosa) | Activity (MOLT-3) | Activity (Staphylococcus aureus) | Activity (Shigella flexneri) | Activity (HepG2) | Activity (Bacillus cereus)

CC1=CC2=C(CC(C)C(=O)C[C@H](C)O)C(=O)[C@](C)(O)[C@@H](O)C2=CO1 (stereo partly drawn)
inactive: Activity (Enterococcus faecalis) | Activity (Salmonella typhimurium) | Activity (HuCC-A1) | Activity (Escherichia coli) | Activity [1] | Activity (Pseudomonas aeruginosa) | Activity (MOLT-3) | Activity (Staphylococcus aureus) | Activity (Shigella flexneri) | Activity (HepG2) | Activity (Bacillus cereus)

CC1=CC2=C(C[C@@H](C)C3=CC(=O)CC(C)O3)C(=O)[C@](C)(O)[C@@H](O)C2=CO1 (stereo partly drawn)
inactive: Activity (Enterococcus faecalis) | Activity (Salmonella typhimurium) | Activity (HuCC-A1) | Activity (Escherichia coli) | Activity [1] | Activity (Pseudomonas aeruginosa) | Activity (MOLT-3) | Activity (Staphylococcus aureus) | Activity (Shigella flexneri) | Activity (HepG2) | Activity (Bacillus cereus)

COc1cc([C@@H]2c3cc4c(cc3[C@@H](O[C@@H]3O[C@@H]5CO[C@@H](C)O[C@H]5[C@H](O)[C@H]3O)[C@H]3COC(=O)[C@H]23)OCO4)cc(OC)c1O [ETOPOSIDE]
24.3 µg/mL: IC50 (HepG2)
0.04 µg/mL: IC50 (MOLT-3)

O=C(N[C@H](CO)[C@H](O)c1ccc([N+](=O)[O-])cc1)C(Cl)Cl [CHLORAMPHENICOL]
0.78 µg/mL: MIC [1] | MIC (Staphylococcus aureus) | MIC (Bacillus cereus)

C/C(=C\C=C\[C@H](O)[C@@H](C)O)[C@H](O)[C@H](C)C(=O)O[C@H]1C[C@H](CO)C[C@@H]2C=C[C@H](C)[C@](C)(C(=O)CCO)[C@@H]12
inactive: Activity (Enterococcus faecalis) | Activity (Salmonella typhimurium) | Activity (HuCC-A1) | Activity (Escherichia coli) | Activity [1] | Activity (Pseudomonas aeruginosa) | Activity (MOLT-3) | Activity (Staphylococcus aureus) | Activity (Shigella flexneri) | Activity (HepG2) | Activity (Bacillus cereus)

C/C(=C\C=C\[C@H](O)[C@H](C)O)[C@H](O)[C@H](C)C(=O)O[C@H]1C[C@H](C)C[C@@H]2C=C[C@H](C)[C@](C)(C(=O)[C@H](O)CO)[C@@H]12
inactive: Activity (Enterococcus faecalis) | Activity (Salmonella typhimurium) | Activity (HuCC-A1) | Activity (Escherichia coli) | Activity [1] | Activity (Pseudomonas aeruginosa) | Activity (MOLT-3) | Activity (Staphylococcus aureus) | Activity (Shigella flexneri) | Activity (HepG2) | Activity (Bacillus cereus)

CO[C@@H](/C=C/C=C(\C)[C@H](O)[C@H](C)C(=O)O[C@H]1C[C@H](C)C[C@@H]2C=C[C@H](C)[C@](C)(C(=O)[C@H](O)CO)[C@@H]12)[C@H](C)O
inactive: Activity (Enterococcus faecalis) | Activity (Salmonella typhimurium) | Activity (HuCC-A1) | Activity (Escherichia coli) | Activity [1] | Activity (Pseudomonas aeruginosa) | Activity (MOLT-3) | Activity (Staphylococcus aureus) | Activity (Shigella flexneri) | Activity (HepG2) | Activity (Bacillus cereus)

COc1cccc2c1C(=O)c1c(O)c3c(c(O)c1C2=O)C[C@@](O)(C(=O)CO)C[C@@H]3O[C@H]1C[C@H](N)[C@H](O)[C@H](C)O1 [DOXORUBICIN]
0.33 µg/mL: IC50 (HuCC-A1)

CO[C@@H](/C=C/C=C(\C)[C@H](O)[C@H](C)C(=O)O[C@H]1C[C@H](C)C[C@@H]2C=C[C@H](C)[C@](C)(C(=O)[C@H](O)CO)[C@@H]12)[C@@H](C)O
100 µg/mL: MIC [1] | MIC (Staphylococcus aureus) | MIC (Bacillus cereus)
inactive: Activity (Enterococcus faecalis) | Activity (Salmonella typhimurium) | Activity (HuCC-A1) | Activity (Escherichia coli) | Activity (Pseudomonas aeruginosa) | Activity (MOLT-3) | Activity (Shigella flexneri) | Activity (HepG2)

CN(C)[C@@H]1C(O)=C(C(N)=O)C(=O)[C@@]2(O)C(O)=C3C(=O)c4c(O)cccc4[C@@](C)(O)[C@H]3C[C@@H]12 [TETRACYCLINE]
1.56 µg/mL: MIC [1]
0.78 µg/mL: MIC (Staphylococcus aureus)
6.25 µg/mL: MIC (Bacillus cereus)

C[C@H]1C=C[C@H]2C[C@@H](CO)C[C@H](O)[C@@H]2[C@@]1(C)C(=O)[C@H](O)CO
inactive: Activity (Enterococcus faecalis) | Activity (Salmonella typhimurium) | Activity (HuCC-A1) | Activity (Escherichia coli) | Activity [1] | Activity (Pseudomonas aeruginosa) | Activity (MOLT-3) | Activity (Staphylococcus aureus) | Activity (Shigella flexneri) | Activity (HepG2) | Activity (Bacillus cereus)

CC1=CC2=C(C[C@H](C)C3=CC(=O)CC(C)O3)C(=O)[C@](C)(O)[C@@H](O)C2=CO1 (stereo partly drawn)
inactive: Activity (Enterococcus faecalis) | Activity (Salmonella typhimurium) | Activity (HuCC-A1) | Activity (Escherichia coli) | Activity [1] | Activity (Pseudomonas aeruginosa) | Activity (MOLT-3) | Activity (Staphylococcus aureus) | Activity (Shigella flexneri) | Activity (HepG2) | Activity (Bacillus cereus)
